This note sets out measurements from ChEMBL document CHEMBL4765245 (Eur J Med Chem, 2020).

Data set [1] can be described thus: Selectivity index, ratio of CC50 for human HeLa cells to IC50 for pleconaril-resistant Coxsackievirus B3 97927 11207K/I1092 mutant infected in HeLa cell line assessed as inhibition of virus-induced cytopathic effect. In kind it is toxicity. The note with it: read-out: Selectivity Index. The essentials: (§1)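 SI calculated as CC50/IC50. Cytotoxicity: 2-day-old confluent HeLa Ohio monolayers were exposed to half-log dilutions from 100 μM in 2% FCS MEM for 72 h at 37 °C, then crystal violet stained, eluted and read at 550/630 nm. Antiviral: compound added just before CVB3 infection of 2-day-old HeLa; CPE scored by crystal violet at 48 h (Pauwels formula). Means from ≥3 tests each.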
(Protection from cytopathic effect is a common read-out in antiviral testing.)

Data set [2] relates to Coxsackievirus B3. Kind of data set: Antiviral activity against pleconaril-resistant Coxsackievirus B3 97927 11207K/I1092 mutant infected in human HeLa cell line assessed as inhibition of virus-induced cytopathic effect measured after 48 hrs by crystal violet uptake assay. The note with it: read-out: IC50. It is filed as functional, organism-based. The essentials:
(§2)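 HeLa Ohio monolayers, 2 days old and confluent, in MEM with 2% FCS. Serial half-log compound dilutions from 100 μM were added just before CVB3 infection. Activity was calculated per Pauwels against six cell and six virus controls; mean IC50 from ≥3 experiments.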

Data set [3] relates to Coxsackievirus B3. Kind of data set: Antiviral activity against wild type Coxsackievirus B3 97927 infected in human HeLa cell line assessed as inhibition of virus-induced cytopathic effect measured after 48 hrs by crystal violet uptake assay. The note with it: Enterovirus B, 97927, HeLa, 48 h; read-out: IC50. It is filed as functional, organism-based. An outline of the steps: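 Coxsackievirus B3 infection of 2-day-old HeLa Ohio monolayers in 2% FCS medium. Half-log dilutions from 100 μM added just before infection; guanidine hydrochloride served as positive control. Antiviral activity calculated per Pauwels; IC50 is the mean of at least 3 separate tests.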

A further data set deals with rhinovirus B14. Kind of data set: Antiviral activity against Rhinovirus B14 infected in human HeLa cell line assessed as inhibition of virus-induced cytopathic effect measured after 72 hrs by crystal violet uptake assay. In kind it is functional, organism-based. The note with it: Rhinovirus B, HeLa, 72 h; read-out: IC50. An outline of the steps: (§3)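 HeLa Ohio monolayers, 1 day old, in 2% FCS medium. Compound added as serial half-log dilutions from 100 μM immediately before rhinovirus infection. Activity calculated per Pauwels; IC50 is the mean of at least 3 experiments.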

The subject of another data set is rhinovirus B5. Briefly: Antiviral activity against Rhinovirus B5 infected in human HeLa cell line assessed as inhibition of virus-induced cytopathic effect measured after 72 hrs by crystal violet uptake assay. In kind it is functional, organism-based. The settings on record: Rhinovirus B, HeLa, 72 h; read-out: IC50. An outline of the steps: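 HeLa Ohio monolayers, 1 day old, in 2% FCS medium. Compound added as serial half-log dilutions from 100 μM immediately before rhinovirus infection. CPE read at 72 h by crystal violet staining, elution and OD 550/630 nm, with six cell and six virus controls per plate. Activity calculated per Pauwels; IC50 is the mean of at least 3 experiments.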

A short description of data set [4]: Mutagenicity in Escherichia coli PQ37 at 10 mg/ml by SOS-chromotest. It is filed as toxicity.
Data set [5] has as its system Coxsackievirus B3. Kind of data set: Antiviral activity against pleconaril-resistant Coxsackievirus B3 97927 11207M/I1092 mutant infected in human HeLa cell line assessed as inhibition of virus-induced cytopathic effect measured after 48 hrs by crystal violet uptake assay. It is filed as functional, organism-based. An outline of the steps:
as §2

Data set [6] can be described thus: Selectivity index, ratio of CC50 for human HeLa cells to IC50 for Rhinovirus B5 infected in HeLa cell line assessed as inhibition of virus-induced cytopathic effect. It is filed as toxicity. The note with it: read-out: Selectivity Index.
Data set [7] deals with Coxsackievirus B3. Kind of data set: Antiviral activity against Coxsackievirus B3 Nancy infected in human HeLa cell line assessed as inhibition of virus-induced cytopathic effect measured after 48 hrs by crystal violet uptake assay. In kind it is functional, organism-based. The note with it: Enterovirus B, Nancy, HeLa, 48 h; read-out: IC50. The essentials:
as §2

The next data set has as its system rhinovirus A2. Briefly: Antiviral activity against Rhinovirus A2 infected in human HeLa cell line assessed as inhibition of virus-induced cytopathic effect measured after 72 hrs by crystal violet uptake assay. It is filed as functional, organism-based. The note with it: Rhinovirus A, HeLa, 72 h; read-out: IC50. An outline of the steps: as §3
The nature of data set [8]: Genotoxicity in Escherichia coli PQ37 assessed as zone of inhibition at 10 mg/ml measured on day 3 by SOS-chromo0test relative to control. In kind it is toxicity. The settings on record: 72 h, time 3 day.
Data set [9] is described as follows: Selectivity index, ratio of CC50 for human HeLa cells to IC50 for Rhinovirus A2 infected in HeLa cell line assessed as inhibition of virus-induced cytopathic effect. In kind it is toxicity. The settings on record: read-out: Selectivity Index.
The subject of data set [10] is Coxsackievirus B3. Briefly: Antiviral activity against pleconaril-resistant Coxsackievirus B3 97927 11207T/I1092 mutant infected in human HeLa cell line assessed as inhibition of virus-induced cytopathic effect measured after 48 hrs by crystal violet uptake assay. It is filed as functional, organism-based. The settings on record: read-out: IC50. The essentials:
as §2

Data set [11] in a line: Selectivity index, ratio of CC50 for human HeLa cells to IC50 for Coxsackievirus B3 Nancy infected in HeLa cell line assessed as inhibition of virus-induced cytopathic effect. In kind it is toxicity. The settings on record: read-out: Selectivity Index. An outline of the steps:
as §1

The nature of data set [12]: Elimination rate constant in Balb/c mouse at 100 mg/kg, IG measured upto 7 hrs by HPLC-MS method. The note with it: in vivo, po. In kind it is ADME, organism-based. The essentials: (§4)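 Male BALB/c mice (~20 g), food withheld 1 h before and after dosing; single 100 mg/kg intragastric dose as suspension in 0.5% CMC with one drop Tween-80. Blood taken at 0.5, 1, 2, 3, 5, 7 h (3 animals per time point); plasma MeCN-precipitated, HPLC-MS (ESI positive). Non-compartmental analysis: AUC by trapezium with extrapolation; CL = dose/AUC; Vd = CL/kel.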

Data set [13] is described as follows: Selectivity index, ratio of CC50 for human HeLa cells to IC50 for Rhinovirus B14 infected in HeLa cell line assessed as inhibition of virus-induced cytopathic effect. In kind it is toxicity. The note with it: read-out: Selectivity Index.
A short description of data set [14]: Volume of distribution in Balb/c mouse at 100 mg/kg, IG measured upto 7 hrs by HPLC-MS method. In kind it is ADME, organism-based. The note with it: in vivo, po. An outline of the steps: as §4
The nature of data set [15]: Selectivity index, ratio of CC50 for human HeLa cells to IC50 for pleconaril-resistant Coxsackievirus B3 97927 11207M/I1092 mutant infected in HeLa cell line assessed as inhibition of virus-induced cytopathic effect. It is filed as toxicity. The note with it: read-out: Selectivity Index. An outline of the steps:
as §1

Data set [16] can be described thus: AUC (0 to infinity) in Balb/c mouse at 100 mg/kg, IG measured upto 7 hrs by HPLC-MS method. It is filed as ADME, organism-based. Also noted: route […], dose 100 mg/kg, time <=7. The settings on record: in vivo, po. An outline of the steps: as §4
The nature of data set [17]: Clearance in Balb/c mouse at 100 mg/kg, IG measured upto 7 hrs by HPLC-MS method. It is filed as ADME, organism-based. The settings on record: in vivo, po. An outline of the steps:
as §4

The next data set deals with HeLa. Kind of data set: Cytotoxicity against human HeLa cells assessed as reduction in cell viability incubated for 72 hrs measured by crystal violet based micro plate reader method. The note with it: hela, 72 h. An outline of the steps:
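Two-day-old confluent HeLa Ohio monolayers exposed to half-log dilutions (100 μM downward) in 2% FCS medium for 72 h at 37 °C, 5% CO2. Cells fixed and stained with crystal violet/formalin, dye eluted with acidified citrate-ethanol, OD read at 550/630 nm. Viability expressed relative to six mock-treated controls; CC50 is the mean of at least 3 tests.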

Data set [18] can be described thus: Selectivity index, ratio of CC50 for human HeLa cells to IC50 for Coxsackievirus B3 97927 wild type infected in HeLa cell line assessed as inhibition of virus-induced cytopathic effect. In kind it is toxicity. The settings on record: read-out: Selectivity Index. An outline of the steps: as §1
Data set [19] can be described thus: Selectivity index, ratio of CC50 for human HeLa cells to IC50 for pleconaril-resistant Coxsackievirus B3 97927 11207T/I1092 mutant infected in HeLa cell line assessed as inhibition of virus-induced cytopathic effect. In kind it is toxicity. The settings on record: read-out: Selectivity Index. An outline of the steps: as §1

For the compound `Cc1cc(-c2noc(C(F)(F)F)n2)ccc1OCCCc1cc(C(=O)N(C)C)no1`, the selectivity ratio was 2.8 in data set [1]; 2.6 in data set [6]; 15.6 in data set [9]; 4.9 in data set [11]; 149 in data set [13]; 1340 in data set [15]. Also, the selectivity ratio in data set [18] came to 669; in data set [19] it was 1340. Moreover, the IC50 with Coxsackievirus B3 [2] is 4.79 µM; in the data set with Coxsackievirus B3 [3], 0.02 µM; in the data set on rhinovirus B14 it was 0.09 µM; in the data set with rhinovirus B5, 5.25 µM; with Coxsackievirus B3 [5], 0.01 µM; in the data set on Coxsackievirus B3 [7], 2.76 µM. Moreover, the IC50 in the data set with rhinovirus A2 was determined as 0.86 µM; in the data set with Coxsackievirus B3 [10], 0.01 µM. Also, in data set [4], the Activity entry was “Non-Toxic”. Further, the “inhibition zone (IZ)” value in data set [8] came to 0 mm. Moreover, in data set [12], the Kel was 0.4373 h⁻¹. This compound displayed a Vd in data set [14] of 1.52 L. Further, the AUC in data set [16] was determined as 3015.5 ng·h/mL. Besides, the clearance in data set [17] came out at 0.66 L/h. Besides, in the data set on HeLa, the CC50 was determined as 13.4 µM.

The IC50 is the concentration that gives 50% inhibition. By AUC is commonly meant concentration integrated over time. The low end stands for low exposure, the high end for high exposure. For orientation: CC50 means the concentration that lowers cell viability or growth by half.
